High-throughput results as filed in PubChem.
Shown are actives, neighbours in structure and some others; about 5.8% of the full set was active somewhere.
KCC2 mod = modulators of human KCC2 chloride dependent transport | Q9H2X9 | hit rate 2.2% among 190,000 | B-score of Tl+ flux slope (higher = more flux/activation; lower = inhibition) at 10 µM | KCC2 cells, thallium flux FluoZin-2 fluorescence;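 active means thallium flux slope and its plate-corrected score both differing from the plate sample mean at a set confidence after two filtering rounds, in either direction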;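 further: slope of fluorescence scaled to starting intensity during 10 to 20 s after thallium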
RBBP9 inh = human RBBP9 hydrolase inhibition. hit rate 0.2% among 220,000. O75884. inhibition, % at 7.94 µM. recombinant RBBP9, FP-Rh probe fluorescence polarization;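 active means inhibition above the campaign mean of all tested compounds plus 3 SD, cut at about 14% in these data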;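 further: plate controls were DMSO wells with RBBP9 for no effect and wells lacking RBBP9 protein for full effect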
Target sequence (O75884 whole entry, looked up): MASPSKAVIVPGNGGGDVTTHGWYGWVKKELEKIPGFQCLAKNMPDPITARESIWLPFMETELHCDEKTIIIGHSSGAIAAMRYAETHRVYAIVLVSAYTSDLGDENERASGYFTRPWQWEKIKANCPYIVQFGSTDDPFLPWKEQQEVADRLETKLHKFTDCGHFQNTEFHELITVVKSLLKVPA
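Measured by – fluorescence polarization · Test system – RBBP9 protein · Input – 2.5 µM RBBP9 dispensing solution, before mixing · Measure – percent inhibition from mP, scaled between DMSO and no-protein wells · Benchmarks – DMSO-treated enzyme wells and wells lacking RBBP9 · Times – preincubation 30 min plus labeling 45 min at 25 °C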
p47phox inh = p47phox (human) inhibition; p47phox/p22phox peptide binding, fluorescence polarization, 2 h; inhibition, % at 24.7 µM; hit rate 0.53% among 220,000; AID 1274;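 active means inhibition above about 30%, limit read from the data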;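 further: 0% = p47phox with labelled peptide and 100% = labelled peptide alone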
Target sequence (P14598 whole entry, looked up): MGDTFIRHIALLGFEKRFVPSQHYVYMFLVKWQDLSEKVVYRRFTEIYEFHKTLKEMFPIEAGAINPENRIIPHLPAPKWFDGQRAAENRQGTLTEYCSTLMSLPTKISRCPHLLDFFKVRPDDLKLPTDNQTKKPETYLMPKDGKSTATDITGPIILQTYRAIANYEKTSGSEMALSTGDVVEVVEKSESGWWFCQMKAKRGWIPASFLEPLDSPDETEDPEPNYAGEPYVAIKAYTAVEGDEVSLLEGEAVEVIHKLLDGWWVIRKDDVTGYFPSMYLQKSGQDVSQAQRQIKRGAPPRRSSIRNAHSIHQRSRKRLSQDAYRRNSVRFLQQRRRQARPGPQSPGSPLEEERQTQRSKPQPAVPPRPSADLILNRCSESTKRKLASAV
WT yeast gro inh = growth inhibition of WT yeast, mitochondrial fusion screen; inhibition, % at 10 µM; mitochondrial fusion phenotypic screen, WT strain; hit rate 2.1% among 190,000; AID 1362; in the data active means inhibition above about 58%; tested in S. cerevisiae
14-3-3 Bad PPI = disrupts binding of bovine 14-3-3 zeta to phospho-Bad peptide. P63103. TR-FRET 14-3-3zeta/Dy647-pBad peptide displacement, 1 h. inhibition, % at 21.7 µM. hit rate 0.71% among 220,000. AID 781;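 active means inhibition above about 70%, limit read from the data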;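 further: 0% = full 14-3-3 plus peptide FRET controls and 100% = background without 14-3-3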
ROMK mod = modulates human ROMK potassium channel activity. P48048. Tet-inducible ROMK, thallium flux fluorescence; actives lie on both sides. B-score at 10 µM. hit rate 2% among 130,000;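 active means signal ratio slope over the read window, or its plate-corrected B-score, at least 3 SD from the plate mean, either direction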;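 further: B-score of the F/F0 ratio slope over 7 to 12 s after thallium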
KCC2 sec1 = confirmation of human KCC2 transport modulators | shares compounds with KCC2 mod | HEK293-KCC2, thallium flux, FluoZin2 fluorescence; active compounds read high | normalised thallium flux (F/F0 slope) at 10 µM | hit rate 15% among 3,700 | AID 1713;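 active means thallium flux slope above the same plate's solvent-only control mean plus 3 SD; inconclusive means the two replicate wells disagree; inactive means no significant difference from solvent-only control wells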
KCC2 bumet counter = bumetanide-insensitive thallium flux in KCC2 cells with ouabain, counter-screen. shares compounds with KCC2 mod. HEK293-KCC2 + bumetanide/ouabain, thallium flux FluoZin2; active compounds read high. normalized thallium flux at 10 µM. hit rate 49% among 3,700. AID 1714;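 active means thallium entry rate above the same plate's blocked-transporter control wells by more than 3 SD; inconclusive means the two repeat wells disagree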;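 further: raw slope of fluorescence over initial fluorescence between 10 and 20 s after thallium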
KCC2 secondary2 = KCC2 (human) modulation, second secondary assay | shares compounds with KCC2 mod | normalized thallium flux at 10 µM | hit rate 23% among 3,700 | AID 1715 | HEK293-KCC2, thallium flux FluoZin2 fluorescence; actives lie on both sides; F/F0 rise rate, 10–20 s post-thallium;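 active means thallium flux slope more than 3 SD above or below the plate's solvent-only control mean, mostly below; inconclusive means the two repeat wells disagreed; inactive means no significant shift from solvent-only controls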;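 further: raw slope with 0.1% DMSO as baseline and bumetanide as block control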
HEK293 Tl flux = acts in parental HEK cells, KCC2 counter-screen. hit rate 46% among 3,700. shares compounds with KCC2 mod. HEK293 parental cells, thallium flux FluoZin2, ouabain; baseline-ratio fluorescence slope, 10–20 s after thallium. AID 1716. thallium flux rate (normalised fluorescence) at 10 µM;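 active means thallium flux rate significantly above the same plate's solvent-only control wells, beyond their mean plus 3 SD; inconclusive means the two replicate wells gave conflicting results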
KCC2 ouabain = confirmation of human KCC2 modulators with ouabain; shares compounds with KCC2 mod; HEK293-KCC2, thallium flux FluoZin2 fluorescence; bidirectional: low = inhibitor, high = activator; raw Tl+ flux slope (below DMSO = inhibition, above = activation) at 10 µM; hit rate 48% among 3,700; AID 1717;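 active means thallium flux slope beyond 3 SD from same-plate DMSO control mean in most replicates, usually higher, sometimes lower; inconclusive means repeat tests gave conflicting results; inactive means no significant difference from controls in most replicates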;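 further: slope of initial-normalized fluorescence between seconds 10 and 20 after thallium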
HEK293 Tl flux2 = parental HEK flux effect, counter-screen 2; shares compounds with KCC2 mod; HEK293 parental, thallium flux FluoZin-2 fluorescence slope; thallium flux slope at 10 µM; hit rate 33% among 3,700; AID 1718;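 active means thallium flux slope above the same plate's solvent-control mean plus 3 SD in both duplicate wells; inconclusive means duplicate wells that disagreed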;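 further: run without ouabain in cells lacking the KCC2 cotransporter; slope of fluorescence scaled to its starting value between 10 and 20 s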
* = called active by the depositor; ? = inconclusive; . = no result given.

SMILES	KCC2 mod	RBBP9 inh	p47phox inh	WT yeast gro inh	14-3-3 Bad PPI	ROMK mod	KCC2 sec1	KCC2 bumet counter	KCC2 secondary2	HEK293 Tl flux	KCC2 ouabain	HEK293 Tl flux2
CCc1ccc(-n2c(C)nc3cc(C(=O)NCc4cccnc4)ccc32)cc1	-0.35	-1	-68	4	-14	-0.06	.	.	.	.	.	.
O=C(NC(=S)Nc1ccccc1N1CCOCC1)c1ccc(-c2ccccc2F)o1	15*	-8	-13	.	-2	.	0.011	0.028*	0.037	0.034*	0.031*	0.012
c1ccc(-c2cc(-c3ccc(N4CCOCC4)cc3)nc3ccccc23)cc1	0.28	-1	-14	36	3	-0.059	.	.	.	.	.	.
CC(C)OC(=O)c1cc2c(ccn2C)n1CC(=O)N1CCC(Cc2ccccc2)CC1	-5.7*	1	-17	7	-15	.	0.0064	0.0042	0.024*	?	0.014*	0.0099
O=C(Nc1ccccc1Oc1ccccc1)C1CCCC1	-2.3	-10	-6	18	5	0.65	.	.	.	.	.	.
CCOC(=O)c1c(N)sc(C(O)(C(F)(F)F)C(F)(F)F)c1-c1ccc(F)cc1	0.053	-5	-37	-12	9	.	.	.	.	.	.	.
CC1Cc2ccccc2N1C(=O)COC(=O)c1cccnc1Cl (stereo unspecified)	-4*	-11	-11	-11	-3	.	0.0071	0.0061	0.027	0.0064	?	?
O=C(Nc1nc2c(s1)CN(Cc1ccccc1)CC2)C1CCC1	-2.3	-7	-19	1	-11	-0.9	.	.	.	.	.	.
N#C/C(=N\Nc1ccc(Cl)c(Cl)c1)C(=O)C1CC1	-6*	-8	-3	.	4	.	0.0064	0.0042	0.023*	0.004*	0.012*	0.0074*
CC(C)(C)NC(=O)C(c1cccs1)N(CC1CCCO1)C(=O)c1ccc(-c2ccccc2)[nH]1 (stereo unspecified)	-6.6*	-3	-80	56	1	.	0.0088	0.0066	0.022*	0.0055	0.01*	0.0091
O=C(NCc1ccc2c(c1)OCO2)c1ccc(CS(=O)(=O)Cc2cccc(Cl)c2)o1	-0.36	-6	-3	-10	-19	-1.2	.	.	.	.	.	.
Oc1c(Cl)cc(Cl)cc1/C=C/c1ccc2cccc(O)c2n1	0.043	-4	-9	51	-10	-0.51	.	.	.	.	.	.
S=c1[nH]nc(-c2ccccn2)n1/N=C/c1ccco1	-0.54	1	-3	.	-2	0.78	.	.	.	.	.	.
CC(C)Cn1c(SCC(=O)Nc2cccc(S(N)(=O)=O)c2)nc2ccccc2c1=O	5.7*	-1	-4	-1	1	0.0073	0.0094	0.018*	0.03	0.0095*	?	0.011*
CC(=O)Nc1ccc(Nc2cc(C)nc3c(-c4ccccc4)cnn23)cc1	-3.9*	-3	-17	37	0	.	0.0078	0.0092*	0.032	0.0074	0.02	0.011
Cc1ccc(NC(=O)C2CCN(S(=O)(=O)c3c(C)noc3/C=C/c3ccco3)CC2)nc1	0.55	-6	-36	-1	-6	-0.5	.	.	.	.	.	.
N#Cc1c(-c2ccccc2Cl)cc(-c2ccccc2)[nH]c1=S	17*	-6	-8	-10	-23	-0.089	0.015*	0.028*	0.038	0.022*	0.035*	0.013*
OCCC1CN(Cc2cccc(-n3cccn3)c2)CCN1Cc1ccccc1 (stereo unspecified)	0.35	9	-1	-15	-12	0.015	.	.	.	.	.	.
COc1ccc(C2OC(=O)CC2C(=O)NCc2ccc(Cl)cc2)cc1OC (stereo unspecified)	-0.024	-4	-11	2	-9	-0.0018	.	.	.	.	.	.
COc1cc(OC)c(OC)cc1/C=N/N(C)c1ccccc1	-0.67	-7	-3	29	-14	.	.	.	.	.	.	.
CC(C)CNC(=O)c1cccc(NC(=O)C(C)Oc2ccccc2)c1 (stereo unspecified)	-0.02	2	-3	-2	-3	0.0066	.	.	.	.	.	.
Nc1ccc2c(c1)OC1(CCCC1)O2	0.33	-7	14	7	2	0.76	.	.	.	.	.	.
NS(=O)(=O)c1ccc(NC(CNS(=O)(=O)c2ccccc2)c2ccccc2)cc1 (stereo unspecified)	2.5	-11	5	1	13	0.12	.	.	.	.	.	.
O=C(NC(=S)N1CCN(C/C=C/c2ccccc2)CC1)c1ccc(Cl)nc1	68*	5	-8	.	-4	.	0.0077	0.08*	0.063*	0.056*	0.067*	0.054*
CN(C1CCCCC1)S(=O)(=O)c1ccc(S(=O)(=O)N(CC(=O)Nc2ccccc2)C2CC2)cc1	.	0	1	.	-3	.	.	.	.	.	.	.
SMILES	KCC2 mod	RBBP9 inh	p47phox inh	WT yeast gro inh	14-3-3 Bad PPI	ROMK mod	KCC2 sec1	KCC2 bumet counter	KCC2 secondary2	HEK293 Tl flux	KCC2 ouabain	HEK293 Tl flux2
CCOC(=O)COc1ccc(/C=C/[N+](=O)[O-])c(OCC(=O)OCC)c1	-0.023	-10	-5	14	10	-0.49	.	.	.	.	.	.
Cc1ccc2cccc(OCC(=O)Nc3ccc4c(c3)OCO4)c2n1	-5.9*	-1	-7	11	-6	-0.69	?	0.006	0.029	0.0062	0.014*	0.01
CN1C(=O)CC(N2CCN(CCN=CC3=C(O)CC(C)(C)CC3=O)CC2)C1=O (stereo unspecified)	1.3	-5	1	-3	12	0.97	.	.	.	.	.	.
COC(=O)C[N+](C)(C)CC#Cc1ccccc1	0.014	5	-8	-15	2	0.54	.	.	.	.	.	.
O=C(Nc1nnc(-c2ccccc2)o1)Nc1ccccc1Cl	20*	-11	-25	8	10	.	?	0.032*	0.038	?	0.036*	?
Cc1cc[n+](-c2ccccc2)c2ccccc12	0.04	-7	1	8	3	-0.005	.	.	.	.	.	.
O=C(NC(=O)c1cnccc1C(F)(F)F)Nc1ccccc1	-0.85	-11	-11	.	-2	.	.	.	.	.	.	.
COc1ccc(C(=O)N/N=C/c2cccc3cccnc23)cc1	-0.94	-10	-3	1	-1	-0.11	.	.	.	.	.	.
Fc1ccc(-c2n[nH]c(=S)c3ccccc23)cc1	14*	-13	-7	10	-2	.	0.011	0.021*	0.034	0.016*	?	0.013*
COc1ccc2c(c1OC)C(=O)OC2Nc1nc(-c2cccc([N+](=O)[O-])c2)cs1 (stereo unspecified)	-0.028	-5	-17	.	1	-0.68	.	.	.	.	.	.
